Ten compounds from ChEMBL document CHEMBL4130604, “Germacrane-Type Sesquiterpenoids with Antiproliferative Activities from Eupatorium chinense” (J Nat Prod, 2018) can be followed below.

Holding throughout (type): functional, cell-based
Assay [1] relates to Ca-Ski. Put plainly: Antiproliferative activity against human CaSki cells after 48 hrs by MTT assay. In short, it runs like this: (§1)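 Cytotoxicity was read by MTT method on human Caski cervical, MDA-MB-231 breast, CNE2 nasopharyngeal and HepG2 hepatocellular carcinoma lines. Mitomycin C served as positive control, and medium containing 0.1% DMSO was the negative control. IC50 values are reported in μM. Other details follow an earlier protocol.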
A general note: Tetrazolium assays rely on reduction of a dye to a coloured formazan, in cell work by metabolically active cells.

In assay [2] the test system is MDA-MB-231. Put plainly: Antiproliferative activity against human MDA-MB-231 cells after 48 hrs by MTT assay. Particulars: MDA-MB-231, 48 h. In short, it runs like this: as §1
In assay [3] the test system is CNE-2. The experiment in a line: Antiproliferative activity against human CNE2 cells after 48 hrs by MTT assay. Particulars: CNE-2, 48 h. In short, it runs like this:
as §1

Assay [4] deals with HepG2. Put plainly: Antiproliferative activity against human HepG2 cells after 48 hrs by MTT assay. Particulars: HepG2, 48 h. A digest of the protocol: as §1

For orientation: IC50 means the concentration needed to halve the response being measured. Read a low IC50 as greater potency. Turning to `C=C1C(=O)O[C@@H]2/C=C(/CO)[C@@H](OC(C)=O)C/C=C(\C)C[C@@H](OC(=O)/C(=C\C)CO)[C@@H]12`, the IC50 in assay [1] was > 10 µM; in assay [2], > 10 µM; in assay [3], > 10 µM; in assay [4], 7.6 µM.
For the compound `C=C1C(=O)O[C@@H]2/C=C(/C)[C@@H](OC(C)=O)C/C=C(\C)C[C@@H](OC(=O)/C(=C\C)CO)[C@@H]12`, the IC50 was > 10 µM in assay [1], 0.8 µM in assay [2], > 10 µM in assay [3] and 3.6 µM in assay [4].
On to `CO[C@@]12[C@H](COC(N)=O)C3=C(C(=O)C(C)=C(N)C3=O)N1C[C@@H]1N[C@@H]12` [MITOMYCIN], for which the IC50 in assay [1] is > 10 µM; in assay [2], 4.4 µM; in assay [3], > 10 µM; in assay [4] it was > 10 µM.
For `C=C1C(=O)O[C@@H]2/C=C(/C)[C@@H](OC(C)=O)C[C@@H](O)C(=C)C[C@@H](OC(=O)/C(=C\C)CO)[C@@H]12`, the IC50 in assay [1], in assay [2], in assay [3] and in assay [4] was > 10 µM throughout.
With `C=C1C(=O)O[C@@H]2/C=C(/COC(C)=O)[C@@H](OC(C)=O)C/C=C(\C)C[C@@H](OC(=O)/C(C)=C/CO)[C@@H]12`, the IC50 in assay [1], in assay [2], in assay [3] and in assay [4] was > 10 µM in each case.
With `C=C1C(=O)O[C@@H]2/C=C(/C)[C@@H](OC(C)=O)[C@H](O)/C=C(\C)C[C@@H](OC(=O)/C(=C\C)CO)[C@@H]12`, the IC50 in assay [1], in assay [2], in assay [3] and in assay [4] was > 10 µM throughout.
Regarding `C=C1C(=O)O[C@@H]2/C=C(/C)[C@@H](OC(C)=O)[C@H](OC(C)=O)/C=C(\C)C[C@@H](OC(=O)/C(=C\C)CO)[C@@H]12`, the IC50 in assay [1], in assay [2], in assay [3] and in assay [4] was > 10 µM each time.
As to `C=C1C(=O)O[C@@H]2/C=C(/CO)[C@@H](OC(C)=O)C/C=C(\C)C[C@@H](OC(=O)/C(C)=C/C)[C@@H]12`, the IC50 in assay [1], in assay [2], in assay [3] and in assay [4] was > 10 µM each time.
Regarding `C=C1C(=O)O[C@@H]2/C=C(/CO)[C@@H](OC(C)=O)C[C@@H](O)C(=C)C[C@@H](OC(=O)/C(=C\C)CO)[C@@H]12`, the IC50 in assay [1], in assay [2], in assay [3] and in assay [4] was > 10 µM throughout.
In the case of `C=C1C(=O)O[C@@H]2/C=C(/C)[C@H](OC(C)=O)C/C=C(\C)C[C@@H](OC(=O)/C(=C\C)CO)[C@@H]12`, the IC50 in assay [1] was > 10 µM; in assay [2], 3.3 µM; in assay [3], > 10 µM; in assay [4] it was 6.3 µM.
